Laboratory results from ChEMBL document CHEMBL2407068, “Tropolones as lead-like natural products: the development of potent and selective histone deacetylase inhibitors” (ACS Med Chem Lett, 2013).
pKi: −log10 of the molar value.

Legend:
[1] = Cytotoxicity against HDF after 72 hrs by MTS assay; settings: human, HDF cells
HCT-116 = test: Cytotoxicity against human HCT116 cells after 72 hrs by MTS assay; type: functional; settings: HCT-116, 72 h
Jurkat = test: Cytotoxicity against human Jurkat cells after 72 hrs by MTS assay; type: functional
Homo sapiens [2] = species on record: Homo sapiens; test: Selectivity ratio of Ki for human recombinant HDAC4 to Ki for human recombinant HDAC2
[3] = target: T1, Protein deacetylase HDAC6 (Homo sapiens, UniProt Q9UBN7); test: Inhibition of human recombinant HDAC6 by Michaelis-Menten equation analysis
T1 sequence (Q9UBN7 whole entry): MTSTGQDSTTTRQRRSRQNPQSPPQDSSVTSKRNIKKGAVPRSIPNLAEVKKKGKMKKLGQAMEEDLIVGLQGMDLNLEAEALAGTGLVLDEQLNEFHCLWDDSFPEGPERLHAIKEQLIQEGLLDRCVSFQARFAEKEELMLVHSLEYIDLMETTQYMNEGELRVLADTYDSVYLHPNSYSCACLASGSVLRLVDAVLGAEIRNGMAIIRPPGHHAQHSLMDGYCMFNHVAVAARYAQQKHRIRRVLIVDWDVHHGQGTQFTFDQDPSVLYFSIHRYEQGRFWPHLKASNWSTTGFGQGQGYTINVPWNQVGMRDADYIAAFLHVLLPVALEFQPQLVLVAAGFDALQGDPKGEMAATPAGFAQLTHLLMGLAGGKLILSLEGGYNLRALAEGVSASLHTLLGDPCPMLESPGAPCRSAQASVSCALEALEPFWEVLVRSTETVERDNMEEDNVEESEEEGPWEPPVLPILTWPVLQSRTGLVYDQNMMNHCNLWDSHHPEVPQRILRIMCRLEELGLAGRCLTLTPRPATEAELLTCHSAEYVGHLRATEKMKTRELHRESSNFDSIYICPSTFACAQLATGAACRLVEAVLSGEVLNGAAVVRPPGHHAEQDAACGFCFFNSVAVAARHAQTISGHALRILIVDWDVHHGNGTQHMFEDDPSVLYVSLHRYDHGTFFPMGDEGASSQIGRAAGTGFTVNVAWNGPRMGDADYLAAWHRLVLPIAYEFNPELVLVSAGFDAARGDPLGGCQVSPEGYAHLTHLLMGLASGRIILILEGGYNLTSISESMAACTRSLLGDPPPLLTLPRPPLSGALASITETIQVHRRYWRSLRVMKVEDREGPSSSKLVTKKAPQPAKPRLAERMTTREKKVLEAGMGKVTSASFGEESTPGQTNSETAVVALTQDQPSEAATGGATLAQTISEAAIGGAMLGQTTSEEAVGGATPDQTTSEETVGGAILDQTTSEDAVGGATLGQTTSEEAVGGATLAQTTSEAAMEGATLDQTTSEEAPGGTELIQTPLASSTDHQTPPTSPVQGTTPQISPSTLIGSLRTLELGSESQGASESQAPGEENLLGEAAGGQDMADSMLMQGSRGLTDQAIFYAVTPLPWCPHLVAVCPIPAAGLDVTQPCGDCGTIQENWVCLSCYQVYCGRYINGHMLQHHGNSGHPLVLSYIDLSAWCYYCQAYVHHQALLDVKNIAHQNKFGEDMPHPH

Homo sapiens [4] = species on record: Homo sapiens; test: Selectivity ratio of Ki for human recombinant HDAC6 to Ki for human recombinant HDAC2
Histone deacetylase 5 = Histone deacetylase 5 (Homo sapiens, UniProt Q9UQL6); test: Inhibition of human recombinant HDAC5 by Michaelis-Menten equation analysis
Histone deacetylase 5, sequence (Q9UQL6 whole entry): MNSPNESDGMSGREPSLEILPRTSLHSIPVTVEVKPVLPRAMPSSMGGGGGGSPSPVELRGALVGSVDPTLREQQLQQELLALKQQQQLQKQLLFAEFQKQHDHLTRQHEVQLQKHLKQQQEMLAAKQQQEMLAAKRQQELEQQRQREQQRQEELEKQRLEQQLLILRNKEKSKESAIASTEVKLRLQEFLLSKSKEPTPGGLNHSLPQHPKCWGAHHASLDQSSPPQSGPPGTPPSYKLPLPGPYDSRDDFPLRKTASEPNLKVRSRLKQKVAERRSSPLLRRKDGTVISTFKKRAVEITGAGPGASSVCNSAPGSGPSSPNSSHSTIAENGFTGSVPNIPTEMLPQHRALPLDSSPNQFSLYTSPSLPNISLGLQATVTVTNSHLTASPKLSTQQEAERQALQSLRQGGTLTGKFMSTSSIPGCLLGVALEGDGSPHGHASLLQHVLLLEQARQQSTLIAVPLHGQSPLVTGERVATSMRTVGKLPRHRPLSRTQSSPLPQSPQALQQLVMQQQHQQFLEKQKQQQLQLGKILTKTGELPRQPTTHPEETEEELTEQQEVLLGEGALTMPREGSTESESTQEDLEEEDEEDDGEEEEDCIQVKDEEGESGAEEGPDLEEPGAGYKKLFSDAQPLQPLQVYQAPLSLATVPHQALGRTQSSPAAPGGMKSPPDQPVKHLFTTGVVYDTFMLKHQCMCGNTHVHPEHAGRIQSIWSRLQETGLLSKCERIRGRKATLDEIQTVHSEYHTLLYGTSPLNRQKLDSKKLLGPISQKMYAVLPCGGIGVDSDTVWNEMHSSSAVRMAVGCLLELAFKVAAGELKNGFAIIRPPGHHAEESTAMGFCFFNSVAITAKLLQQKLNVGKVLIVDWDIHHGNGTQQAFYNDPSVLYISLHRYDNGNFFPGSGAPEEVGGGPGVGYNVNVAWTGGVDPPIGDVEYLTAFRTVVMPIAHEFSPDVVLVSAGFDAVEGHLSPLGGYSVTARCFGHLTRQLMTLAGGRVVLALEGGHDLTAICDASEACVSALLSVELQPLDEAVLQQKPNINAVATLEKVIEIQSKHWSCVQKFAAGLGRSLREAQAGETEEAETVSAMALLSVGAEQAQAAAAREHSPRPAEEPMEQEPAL

Homo sapiens [5] = species on record: Homo sapiens; test: Selectivity ratio of Ki for human recombinant HDAC8 to Ki for human recombinant HDAC2
Histone deacetylase 4 = Histone deacetylase 4 (Homo sapiens, UniProt P56524); test: Inhibition of human recombinant HDAC4 by Michaelis-Menten equation analysis
Histone deacetylase 4, sequence (P56524 whole entry): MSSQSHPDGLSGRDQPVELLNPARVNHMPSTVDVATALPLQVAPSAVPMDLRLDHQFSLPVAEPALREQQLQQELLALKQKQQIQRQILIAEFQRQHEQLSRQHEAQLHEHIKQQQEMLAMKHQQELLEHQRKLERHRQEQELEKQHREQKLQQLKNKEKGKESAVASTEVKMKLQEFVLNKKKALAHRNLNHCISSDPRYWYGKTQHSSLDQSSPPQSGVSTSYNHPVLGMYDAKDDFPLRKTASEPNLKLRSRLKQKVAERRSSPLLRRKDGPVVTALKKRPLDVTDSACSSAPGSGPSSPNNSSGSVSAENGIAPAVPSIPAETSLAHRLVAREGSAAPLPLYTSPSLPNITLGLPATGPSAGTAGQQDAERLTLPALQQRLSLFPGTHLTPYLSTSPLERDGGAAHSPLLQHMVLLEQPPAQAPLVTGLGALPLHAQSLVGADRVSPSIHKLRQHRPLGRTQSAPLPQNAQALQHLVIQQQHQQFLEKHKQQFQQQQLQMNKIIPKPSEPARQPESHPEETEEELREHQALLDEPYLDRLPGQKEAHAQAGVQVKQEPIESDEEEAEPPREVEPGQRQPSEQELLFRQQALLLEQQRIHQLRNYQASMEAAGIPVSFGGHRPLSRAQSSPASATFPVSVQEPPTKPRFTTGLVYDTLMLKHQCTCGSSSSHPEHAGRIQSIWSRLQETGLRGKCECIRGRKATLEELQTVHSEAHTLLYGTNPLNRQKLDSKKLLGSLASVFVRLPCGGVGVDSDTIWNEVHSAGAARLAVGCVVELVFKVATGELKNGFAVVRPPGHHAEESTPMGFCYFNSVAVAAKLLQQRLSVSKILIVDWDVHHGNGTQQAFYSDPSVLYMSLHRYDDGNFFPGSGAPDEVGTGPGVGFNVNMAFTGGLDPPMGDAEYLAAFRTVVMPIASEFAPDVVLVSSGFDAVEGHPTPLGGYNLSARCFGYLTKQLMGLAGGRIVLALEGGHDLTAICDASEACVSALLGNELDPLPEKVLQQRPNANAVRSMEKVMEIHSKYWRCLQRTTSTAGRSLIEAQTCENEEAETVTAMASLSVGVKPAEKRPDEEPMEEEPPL

Homo sapiens [6] = species on record: Homo sapiens; test: Selectivity ratio of Ki for human recombinant HDAC1 to Ki for human recombinant HDAC2
BXPC-3 = test: Cytotoxicity against human BxPC3 cells after 72 hrs by MTS assay; type: functional; settings: BXPC-3, 72 h
Histone deacetylase 1 = Histone deacetylase 1 (Homo sapiens, UniProt Q13547); test: Inhibition of human recombinant HDAC1 by Michaelis-Menten equation analysis
Histone deacetylase 1, sequence (Q13547 whole entry): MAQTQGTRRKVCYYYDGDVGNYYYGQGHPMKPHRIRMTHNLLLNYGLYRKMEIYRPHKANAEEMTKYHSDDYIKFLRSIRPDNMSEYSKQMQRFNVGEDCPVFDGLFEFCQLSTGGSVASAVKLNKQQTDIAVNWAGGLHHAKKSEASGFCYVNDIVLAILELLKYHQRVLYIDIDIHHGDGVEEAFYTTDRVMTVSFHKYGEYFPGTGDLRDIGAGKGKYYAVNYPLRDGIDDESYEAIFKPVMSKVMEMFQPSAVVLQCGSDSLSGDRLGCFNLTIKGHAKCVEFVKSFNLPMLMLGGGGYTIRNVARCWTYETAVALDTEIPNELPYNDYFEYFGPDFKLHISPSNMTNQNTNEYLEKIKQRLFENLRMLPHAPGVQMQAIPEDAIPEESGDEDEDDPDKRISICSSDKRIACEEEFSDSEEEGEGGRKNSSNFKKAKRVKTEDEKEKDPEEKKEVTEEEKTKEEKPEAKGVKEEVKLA

Histone deacetylase 8 = target: T2, Histone deacetylase 8 (Homo sapiens, UniProt Q9BY41); test: Inhibition of human recombinant HDAC8 by Michaelis-Menten equation analysis
T2 sequence (Q9BY41 whole entry): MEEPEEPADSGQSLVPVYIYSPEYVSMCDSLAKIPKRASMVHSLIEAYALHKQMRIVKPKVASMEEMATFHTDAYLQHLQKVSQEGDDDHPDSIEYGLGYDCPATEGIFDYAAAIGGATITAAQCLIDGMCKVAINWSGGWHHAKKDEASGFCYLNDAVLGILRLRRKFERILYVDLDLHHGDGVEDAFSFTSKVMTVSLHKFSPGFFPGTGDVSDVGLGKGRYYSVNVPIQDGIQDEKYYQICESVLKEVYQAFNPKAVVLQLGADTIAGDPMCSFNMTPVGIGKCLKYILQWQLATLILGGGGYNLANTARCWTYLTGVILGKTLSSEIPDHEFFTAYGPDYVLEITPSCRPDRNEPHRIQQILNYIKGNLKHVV

Liver = test: Half life in mouse liver microsomes assessed as gluconoride formation at 0.4 ug/mL by HPLC-MS analysis in presence of UDPGA; type: ADME, Microsome
How it was run: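 Mouse liver microsome incubation run for phase II conjugation, with UDPGA added. Half-life was determined, and the glucuronide conjugate was detected by mass spectrometry.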

Histone deacetylase 2 = Histone deacetylase 2 (Homo sapiens, UniProt Q92769); test: Inhibition of human recombinant HDAC2 by Michaelis-Menten equation analysis
Histone deacetylase 2, sequence (Q92769 whole entry): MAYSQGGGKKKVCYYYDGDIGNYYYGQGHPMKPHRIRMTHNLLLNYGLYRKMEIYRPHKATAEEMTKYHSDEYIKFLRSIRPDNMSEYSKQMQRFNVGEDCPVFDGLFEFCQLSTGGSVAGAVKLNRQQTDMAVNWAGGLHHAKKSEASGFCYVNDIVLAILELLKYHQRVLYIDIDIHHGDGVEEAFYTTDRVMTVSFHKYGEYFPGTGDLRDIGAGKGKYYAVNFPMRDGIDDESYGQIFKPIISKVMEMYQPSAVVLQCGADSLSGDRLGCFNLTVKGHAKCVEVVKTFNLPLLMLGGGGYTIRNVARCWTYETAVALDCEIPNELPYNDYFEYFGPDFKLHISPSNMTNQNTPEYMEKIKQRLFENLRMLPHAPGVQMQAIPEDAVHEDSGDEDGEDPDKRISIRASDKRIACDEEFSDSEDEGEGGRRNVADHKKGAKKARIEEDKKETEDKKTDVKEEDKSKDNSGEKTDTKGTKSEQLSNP

Homo sapiens [7] = species on record: Homo sapiens; test: Selectivity ratio of Ki for human recombinant HDAC5 to Ki for human recombinant HDAC2
HuT78 = test: Cytotoxicity against human HUT78 cells after 72 hrs by MTS assay; type: functional; settings: HuT78, 72 h

COc1ccc(-c2ccccc(O)c2=O)c(OC)c1OC
GI50 at 72 h [1]: > 100000 nM | GI50 (HCT-116): 35000 nM | GI50 (Jurkat): 1860 nM | Ratio Ki (Homo sapiens [2]): > 100 | pKi [3]: < 5.60 | Ratio Ki (Homo sapiens [4]): > 100 | pKi (Histone deacetylase 5): < 5.60 | Ratio Ki (Homo sapiens [5]): > 100 | pKi (Histone deacetylase 4): < 4.70 | Ratio Ki (Homo sapiens [6]): > 100 | GI50 (BXPC-3): 21000 nM | pKi (Histone deacetylase 1): < 5.60 | pKi (Histone deacetylase 8): 6.91 | t1/2 (Liver): > 1 h | pKi (Histone deacetylase 2): 9.64 | Ratio Ki (Homo sapiens [7]): > 100 | GI50 (HuT78): 4740 nM

CC(C)c1cccc(=O)c(O)c1 [HINOKITIOL]
GI50 at 72 h [1]: > 100000 nM | GI50 (HCT-116): 6920 nM | GI50 (Jurkat): 1100 nM | pKi [3]: < 5.60 | pKi (Histone deacetylase 5): < 5.60 | pKi (Histone deacetylase 4): < 4.70 | GI50 (BXPC-3): 19000 nM | pKi (Histone deacetylase 1): < 5.60 | pKi (Histone deacetylase 8): 6.75 | t1/2 (Liver): > 1 h | pKi (Histone deacetylase 2): 7.81 | GI50 (HuT78): 4990 nM

O=c1c(O)ccccc1-c1ccc2ccccc2c1
GI50 at 72 h [1]: 93100 nM | GI50 (HCT-116): 32100 nM | GI50 (Jurkat): 1150 nM | Ratio Ki (Homo sapiens [2]): > 100 | pKi [3]: < 5.60 | Ratio Ki (Homo sapiens [4]): > 100 | pKi (Histone deacetylase 5): < 5.60 | Ratio Ki (Homo sapiens [5]): > 100 | pKi (Histone deacetylase 4): < 4.70 | Ratio Ki (Homo sapiens [6]): > 100 | GI50 (BXPC-3): 17100 nM | pKi (Histone deacetylase 1): < 5.60 | pKi (Histone deacetylase 8): 6.73 | t1/2 (Liver): > 1 h | pKi (Histone deacetylase 2): 9.60 | Ratio Ki (Homo sapiens [7]): > 100 | GI50 (HuT78): 4110 nM

COc1ccc(-c2cccc(O)c(=O)c2)cc1
GI50 at 72 h [1]: > 100000 nM | GI50 (HCT-116): 43700 nM | GI50 (Jurkat): 4620 nM | pKi [3]: < 5.60 | pKi (Histone deacetylase 5): < 5.60 | pKi (Histone deacetylase 4): 5.08 | GI50 (BXPC-3): 91600 nM | pKi (Histone deacetylase 1): < 5.60 | pKi (Histone deacetylase 8): 8.62 | t1/2 (Liver): > 1 h | pKi (Histone deacetylase 2): 9.92 | GI50 (HuT78): 8950 nM

COc1ccc(OC)c(-c2ccccc(O)c2=O)c1
GI50 at 72 h [1]: > 100000 nM | GI50 (HCT-116): 46600 nM | GI50 (Jurkat): 760 nM | Ratio Ki (Homo sapiens [2]): > 100 | pKi [3]: < 5.60 | Ratio Ki (Homo sapiens [4]): > 100 | pKi (Histone deacetylase 5): < 5.60 | Ratio Ki (Homo sapiens [5]): > 100 | pKi (Histone deacetylase 4): < 4.70 | Ratio Ki (Homo sapiens [6]): > 100 | GI50 (BXPC-3): 14100 nM | pKi (Histone deacetylase 1): < 5.60 | pKi (Histone deacetylase 8): 6.09 | t1/2 (Liver): > 1 h | pKi (Histone deacetylase 2): 9.38 | Ratio Ki (Homo sapiens [7]): > 100 | GI50 (HuT78): 3050 nM

COc1ccc(-c2ccccc(O)c2=O)cc1
GI50 at 72 h [1]: > 100000 nM | GI50 (HCT-116): 57000 nM | GI50 (Jurkat): 620 nM | Ratio Ki (Homo sapiens [2]): > 100 | pKi [3]: < 5.60 | Ratio Ki (Homo sapiens [4]): > 100 | pKi (Histone deacetylase 5): < 5.60 | Ratio Ki (Homo sapiens [5]): > 100 | pKi (Histone deacetylase 4): < 4.70 | Ratio Ki (Homo sapiens [6]): > 100 | GI50 (BXPC-3): 35900 nM | pKi (Histone deacetylase 1): < 5.60 | pKi (Histone deacetylase 8): 7.08 | t1/2 (Liver): > 1 h | pKi (Histone deacetylase 2): 9.09 | Ratio Ki (Homo sapiens [7]): > 100 | GI50 (HuT78): 2870 nM

O=c1cc(C2CCCC2)cccc1O
GI50 at 72 h [1]: > 100000 nM | GI50 (HCT-116): > 100000 nM | GI50 (Jurkat): 6300 nM | Ratio Ki (Homo sapiens [2]): > 100 | pKi [3]: < 5.60 | Ratio Ki (Homo sapiens [4]): > 100 | pKi (Histone deacetylase 5): < 5.60 | Ratio Ki (Homo sapiens [5]): > 100 | pKi (Histone deacetylase 4): 6.00 | Ratio Ki (Homo sapiens [6]): > 100 | GI50 (BXPC-3): 180000 nM | pKi (Histone deacetylase 1): < 5.60 | pKi (Histone deacetylase 8): 6.91 | t1/2 (Liver): > 1 h | pKi (Histone deacetylase 2): 10.40 | Ratio Ki (Homo sapiens [7]): > 100 | GI50 (HuT78): 11400 nM
